APJ agonist = agonists of human apelin receptor APJ, primary screen, CHO-K1 cells, PathHunter beta-arrestin, luminescence; AID 2520, 2010; hit rate 0.11% among 330,000; activation, % at 20 µM; P35414; 0% DMSO wells, 100% apelin;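 active means activation more than six SD over the plate average, tested at 20 µM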;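 further: 0% = DMSO alone and 100% = apelin-13 at 10 nM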
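assay system = CHO-K1 APJ beta-arrestin complementation cell line | input = cell density 1000 per well | dosing = compound 20 µM once, DMSO 1% | timing = compound 90 min 25 °C, reagent 1 h | measured by = luminescence from split beta-galactosidase complementation, Galacton Star/Emerald II substrate | read-out basis = APJ agonist activity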
CXCR6 inh = CXCR6 receptor inhibitors, primary screen, cell-based, beta-arrestin, luminescence, CHO-K1 PathHunter, 1536-well | inhibition, % at 20 µM | C-X-C chemokine receptor type 6 (Homo sapiens), O00574 | AID 602244, 2012 | hit rate 0.36% among 360,000; in the data active means inhibition above about 34%, passing the limit was not always enough;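 further: antagonist mode with CXCL16 agonist at 10 nM final; 0% = 10 nM CXCL16 with DMSO and 100% = unstimulated wells without agonist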
HTR2A ag = mouse Htr2a agonists via beta-arrestin recruitment, primary screen, cell-based, luminescence. 5-hydroxytryptamine receptor 2A (Mus musculus), P35363. CHO-K1 mHTR2A beta-arrestin complementation; percent of 30 µM serotonin response. activation, % at 7.6 µM. hit rate 0.66% among 360,000. AID 624169, 2012;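 active means activation above a run cutoff, the mean activation of all tested compounds plus 3 SD, cut at about 14% in these data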;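 further: 0% = plate median of compound wells and 100% = 30 µM serotonin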
APJ antagonist = antagonists of human apelin receptor APJ, primary screen, CHO-K1 cells, beta-arrestin complementation, luminescence; inhibition, % at 20 µM; AID 2521, 2010; hit rate 0.32% among 330,000; P35414;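 active means inhibition above about 40% at 20 µM, limit read from the data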;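 further: cells challenged with 10 nM apelin-13 agonist together with compound; plate controls were apelin-13 plus DMSO wells for no effect and DMSO wells lacking apelin-13 for full effect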
EBI2 block = EBI2 receptor antagonists, beta-arrestin recruitment, primary screen, cell-based, luminescence, 7a,25-OHC stimulation, uHTS | inhibition, % at 5 µM | G-protein coupled receptor 183 (Homo sapiens), P32249 | 7a,25-OHC stimulated | hit rate 0.81% among 360,000; in the data active means inhibition above about 38%;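 further: enzyme fragment complementation signal reports receptor beta-arrestin coupling in cells; 0% = agonist plus DMSO wells and 100% = wells without agonist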
CCR6 antagonist = CCR6 receptor antagonists, primary screen, cell-based, CHO-K1, luminescence, beta-arrestin, uHTS; C-C chemokine receptor type 6 (Homo sapiens), P51684; CHO-K1 CCR6 PathHunter beta-arrestin, CCL20-stimulated; inhibition, % at 20 µM; hit rate 0.49% among 340,000; AID 493098, 2011;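 active means compounds whose inhibition of the agonist-driven luminescence signal at 20 µM reaches about 50%, limit read from the data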;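 further: cells stimulated with CCL20 at 14 nM final; plate controls were DMSO with CCL20 for no effect and DMSO without agonist for full effect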
OPRM1 ag = OPRM1 agonists via beta-arrestin recruitment, confirmation, counter-screen for mouse HTR2A agonist project, cell-based, luminescence, single concentration; shares compounds with HTR2A ag; U2OS OPRM1 beta-arrestin PathHunter; DMSO 0%, DAMGO 9.3 µM 100%; activation, % at 9.3 µM; hit rate 5.3% among 2,300; AID 624380, 2012;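 active means mean activation above the mean of DMSO-only wells plus 3 SD, cut at about 0.5% in these data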
Target sequence (P35372 whole entry, looked up): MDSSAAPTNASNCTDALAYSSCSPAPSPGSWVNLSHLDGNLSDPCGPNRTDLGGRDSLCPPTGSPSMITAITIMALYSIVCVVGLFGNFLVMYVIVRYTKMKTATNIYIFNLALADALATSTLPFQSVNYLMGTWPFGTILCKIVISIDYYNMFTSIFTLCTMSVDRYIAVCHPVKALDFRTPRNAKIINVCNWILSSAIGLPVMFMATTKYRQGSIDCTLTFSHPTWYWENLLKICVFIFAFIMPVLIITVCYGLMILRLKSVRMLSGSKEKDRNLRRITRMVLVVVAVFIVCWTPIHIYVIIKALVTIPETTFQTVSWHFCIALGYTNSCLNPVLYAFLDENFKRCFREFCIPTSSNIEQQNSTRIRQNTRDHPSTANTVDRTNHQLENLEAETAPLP
m5-HT2A ag conf = mouse HTR2A agonists, beta-arrestin recruitment, confirmation, cell-based, luminescence, CHO-K1 PathHunter, triplicate; shares compounds with HTR2A ag; DMSO 0%, 30 µM serotonin 100%; activation, % at 7.6 µM; hit rate 19% among 2,300; AID 624381, 2012;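 active means mean activation across triplicates above the hit threshold derived in the original primary screen, cut at about 15% in these data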
* hit, by the source's call; . = not tested or not shown. This is a sample that favours compounds with a hit; in the whole collection about 2.1% have one here.

SMILES	APJ agonist	CXCR6 inh	HTR2A ag	APJ antagonist	EBI2 block	CCR6 antagonist	OPRM1 ag	m5-HT2A ag conf
COCCN=c1scc(-c2ccco2)n1/N=C/c1ccc(O)c(O)c1O	0	6	28*	-14	10	9	0	72*
COc1ccc(C)cc1NC(=O)CN1CCN(c2ccccn2)CC1	-1	3	-8	12	5	18	.	.
C[C@@]12C(C[C@H](O)[C@@]34C[C@@H](CCC13)[C@@H](CO)C4=O)[C@](C)(C(=O)O)CC[C@@H]2O (some centres undefined)	.	-6	4	.	-8	.	.	.
CN(CCOc1cccc2ccccc12)Cc1ccccc1	-4	-4	15*	-10	-6	7	0	19*
O=C(N/N=C/c1ccc(-c2ccccc2[N+](=O)[O-])o1)c1cncc(Br)c1	4	6	-5	-22	-1	23	.	.
COCCCN1C(=O)C(=O)/C(=C(/O)c2ccc(S(=O)(=O)N3CCCCC3)cc2)C1c1cccc(OC)c1 (centres undefined)	-4	9	7	16	-4	14	.	.
COc1cc(CNC(C)c2ccccc2)cc(Cl)c1OCC(=O)Nc1ccccc1 (centres undefined)	-3	-8	-3	3	-6	15	.	.
Cc1cc(C)nc(Nc2ccc(Cl)cc2C)n1	1	-3	4	-3	-8	11	.	.
CC(Oc1ccccc1)C(=O)Nc1ccc(C(N)=O)cc1 (centres undefined)	0	-3	-3	-4	6	-19	.	.
Cc1ccc[n+](/C(=C\C(=C=[N-])C#N)C(=O)c2ccc(Cl)cc2)c1	1	10	17*	0	-11	0	-1	-2
Nc1ncc(C(=O)O)c(-c2ccccc2)n1	.	-1	-3	.	-12	-8	.	.
COc1cccc(OCC(O)CN2CCN(c3ccccn3)CC2)c1 (centres undefined)	-2	1	33*	-7	3	5	-1	84*
FC(F)(F)c1cccc(Oc2nc(-c3ccccc3)nnc2C(F)(F)F)c1	-4	3	1	17	-5	35	.	.
O=C(CCN1C(=O)c2ccccc2C1=O)Nc1ccccc1C(F)(F)F	-5	8	-3	1	-3	-1	.	.
S=c1[nH]nc(-c2ccccn2)n1/N=C/c1ccc(-c2ccccc2Cl)o1	-1	2	-1	-1	2	15	.	.
O=C(NCC(c1ccco1)N1CCN(c2ccccc2F)CC1)c1ccco1 (centres undefined)	4	3	15*	25	2	8	-1	36*
Cn1nc(C(=O)OCC(=O)Nc2ccc(Cl)cc2Cl)c2ccccc2c1=O	1	4	7	-11	0	13	.	.
O=C(/C=C/[C@H]1O[C@@H](n2ccc(=O)[nH]c2=O)[C@H](O)[C@@H]1O)NCCN1CCCCC1	.	4	16*	.	-5	.	-1	-3
Cc1cccc(C)c1NCc1nnc(SCC(=O)Nc2nc(-c3ccccc3)cs2)n1-c1ccccc1	-2	-2	-7	-5	4	10	.	.
Cc1ccc(N(C)S(=O)(=O)c2csc(C(N)=O)c2)cc1C	-2	-7	15*	-8	9	-5	0	2
COc1cc(OC)nc(NC(=S)NC(=O)c2ccccc2)n1	2	7	28*	-9	0	14	0	-1
O=C(c1ccco1)N1CCN(Cc2cccnc2)CC1	5	-1	11	16	0	-4	.	.
C=C(C)c1cccc(C(C)(C)NC(=O)Nc2ccc(OC)nc2)c1	6	0	45*	9	13	18	0	16*
COCCCNC(=S)NNC(=O)c1ccc(S(=O)(=O)N2CCC(C)CC2)cc1	-2	3	-2	17	3	16	.	.
Cc1ccccc1OCC(=O)N1CCC2(CC1)CC(=O)c1ccccc1O2	-2	9	-5	2	30	4	.	.
SMILES	APJ agonist	CXCR6 inh	HTR2A ag	APJ antagonist	EBI2 block	CCR6 antagonist	OPRM1 ag	m5-HT2A ag conf
CCOC(=O)CCC(=O)Nc1ccc(S(=O)(=O)Nc2cc(OC)nc(OC)n2)cc1	-1	-2	22*	19	-13	5	-1	-4
CC(=O)NCCNC(=O)C1(C)Cc2c(-c3ccc(C(N)=O)cc3)ccnc2O1 (centres undefined)	.	4	24*	.	-11	.	-1	-1
CC(C)OC(=O)NC(Nc1ccccc1C(=O)O)(C(F)(F)F)C(F)(F)F	-3	-6	22*	40	-6	10	0	1
CCc1nnc(NC(=O)C2=CCN(S(=O)(=O)c3ccc(F)cc3)CC2)s1	-5	6	-2	4	-4	17	.	.
COCC(=O)N1C[C@H]2CON(C)[C@H]2C[C@H]1c1ccc(N2CCCCC2)cc1	.	-3	0	.	-4	.	.	.
CSCCC(NC(=O)c1cccc([N+](=O)[O-])c1)C(=O)OCC(=O)N1CCCC1=O (centres undefined)	4	3	5	-3	-5	-1	.	.
Cc1csc2c(N3CCN(C(=O)Nc4ccccc4)CC3)ncnc12	-1	-14	21*	10	-13	6	0	-1
Cc1ccc(NC(=O)CN2CCN(c3ccccn3)CC2)cc1S(=O)(=O)N(C)C	-3	1	51*	-5	-9	12	-1	118*
C[C@@H]1CN([C@@H](C)CO)S(=O)(=O)c2ccc(Br)cc2O[C@@H]1CN(C)S(=O)(=O)c1cn(C)cn1	.	2	17*	.	-8	.	0	-1
N#Cc1cnc(N)c(Br)c1	-1	-2	-1	9	-1	5	.	.
CC(=O)Nc1ccc(OCC(O)CN2CCN(S(=O)(=O)c3ccc(NC(C)=O)cc3)CC2)cc1 (centres undefined)	-2	6	2	30	-8	-9	.	.
Cc1ccsc1/C=N/N1CCN(c2ccccn2)CC1	4	-2	-3	-2	-12	-1	.	.
COc1ccc(N(CC(=O)NCc2ccccc2)C(=O)CCC(=O)Nc2cc(C)ccn2)c(OC)c1	-3	4	5	8	-2	9	.	.

Screening data from PubChem BioAssay.
